According to ChEMBL document CHEMBL2034961, “Kinase inhibitory potencies and in vitro antiproliferative activities of N-10 substituted pyrrolo[2,3-a]carbazole derivatives” (Bioorg Med Chem Lett, 2012):

Columns and labels:
[1] = biological target: T1, Serine/threonine-protein kinase pim-1 (Homo sapiens, UniProt P11309); test: Inhibition of Pim-1 using RSRHSSYPAGT as substrate assessed as residual activity at 10 uM after 30 mins
Outline: (§1)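 Each Pim isoform (Pim-1, Pim-2, Pim-3) was assayed in duplicate by a previously published method. Compounds were tested at single concentrations of 10 and 1, and results are given as percent residual kinase activity.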
Target sequence in this assay (P11309 whole entry, looked up, canonical isoform): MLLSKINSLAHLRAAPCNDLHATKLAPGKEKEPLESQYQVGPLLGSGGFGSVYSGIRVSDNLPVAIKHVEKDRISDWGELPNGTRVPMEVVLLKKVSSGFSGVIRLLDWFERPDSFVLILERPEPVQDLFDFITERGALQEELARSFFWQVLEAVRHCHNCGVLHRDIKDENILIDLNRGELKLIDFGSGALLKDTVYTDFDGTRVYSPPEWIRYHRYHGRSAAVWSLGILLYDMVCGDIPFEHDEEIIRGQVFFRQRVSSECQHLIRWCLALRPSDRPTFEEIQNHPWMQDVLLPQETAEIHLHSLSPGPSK

[2] = biological target: T1, Serine/threonine-protein kinase pim-1; test: Inhibition of Pim-1 using RSRHSSYPAGT as substrate assessed as residual activity at 1 uM after 30 mins; outline: as §1
Target sequence in this assay (P11309 whole entry, looked up, canonical isoform): as above

[3] = biological target: T1, Serine/threonine-protein kinase pim-1; test: Inhibition of Pim-1 using RSRHSSYPAGT as substrate after 30 mins
Outline: (§2)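 Kinase assays on each Pim isoform were run in duplicate by a previously published method.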
Target sequence in this assay (P11309 whole entry, canonical isoform): as the sequence (P11309 whole entry, looked up, canonical isoform) above

[4] = biological target: Serine/threonine-protein kinase pim-2 (Homo sapiens) (UniProt Q9P1W9); test: Inhibition of Pim-2 using RSRHSSYPAGT as substrate assessed as residual activity at 10 uM after 30 mins; outline: as §1
Serine/threonine-protein kinase pim-2 (Homo sapiens), sequence (Q9P1W9 whole entry, looked up): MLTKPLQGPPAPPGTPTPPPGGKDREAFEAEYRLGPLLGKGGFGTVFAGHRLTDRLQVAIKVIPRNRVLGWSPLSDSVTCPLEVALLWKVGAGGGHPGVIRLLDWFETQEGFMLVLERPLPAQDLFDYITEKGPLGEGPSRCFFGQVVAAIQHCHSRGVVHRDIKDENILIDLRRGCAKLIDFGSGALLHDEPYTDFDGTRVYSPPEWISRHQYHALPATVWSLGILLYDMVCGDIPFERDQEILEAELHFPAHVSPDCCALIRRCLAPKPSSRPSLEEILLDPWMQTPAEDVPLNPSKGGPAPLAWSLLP

[5] = biological target: Serine/threonine-protein kinase pim-2 (Homo sapiens) (UniProt Q9P1W9); test: Inhibition of Pim-2 using RSRHSSYPAGT as substrate assessed as residual activity at 1 uM after 30 mins; outline: as §1
[6] = biological target: T2, Serine/threonine-protein kinase pim-3 (Homo sapiens, UniProt Q86V86); test: Inhibition of Pim-3 using RSRHSSYPAGT as substrate assessed as residual activity at 10 uM after 30 mins; outline: as §1
[7] = biological target: T2, Serine/threonine-protein kinase pim-3; test: Inhibition of Pim-3 using RSRHSSYPAGT as substrate assessed as residual activity at 1 uM after 30 mins; outline: as §1
[8] = biological target: T2, Serine/threonine-protein kinase pim-3; test: Inhibition of Pim-3 using RSRHSSYPAGT as substrate after 30 mins; outline: as §2
[9] = Cytotoxicity against human fibroblasts by resazurin reduction test; assay type: cell-based; conditions: Fibroblast
Outline: (§3)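 Antiproliferative effect read by resazurin reduction. Cells were a human fibroblast primary culture, PA1 (ovarian carcinoma), and PC3 and DU145 (prostatic carcinoma).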

PA-1 = test: Cytotoxicity against human PA1 cells by resazurin reduction test; assay type: functional, cell-based; outline: as §3
PC-3 = test: Cytotoxicity against human PC3 cells by resazurin reduction test; assay type: functional, cell-based; outline: as §3
DU-145 = test: Cytotoxicity against human DU145 cells by resazurin reduction test; assay type: functional, cell-based; outline: as §3

What does the source list for `CC(C)(C)OC(=O)NCCCCn1c2ccccc2c2ccc3c(C=O)c[nH]c3c21`?
Activity [1]: 4%; Activity [2]: 23%; IC50 [3]: 0.47 µM; Activity [4]: 54%; Activity [5]: 97%; Activity [6]: 3%; Activity [7]: 16%; IC50 [8]: 0.2 µM; IC50 [9]: 17.3 µM; IC50 (PA-1): 14.9 µM; IC50 (PC-3): 13.1 µM; IC50 (DU-145): 12.2 µM

For `CN(C)CCCCn1c2ccccc2c2ccc3c(C=O)c[nH]c3c21`, which Activity [1] is on record?
The Activity was 10%.

And the Activity [2]?
Its Activity is 24%.

What about the IC50 [3] of the same compound?
The IC50 was 0.075 µM.

And the Activity [4]?
The Activity was 22%.

And the Activity [5]?
The Activity was 74%.

And the Activity [6]?
Its Activity is 1%.

And the Activity [7]?
The Activity was 7%.

What about the IC50 [8] of the same compound?
The IC50 was 0.08 µM.

And the IC50 [9]?
The IC50 was 0.63 µM.

What about the IC50 (PA-1) of the same compound?
Its IC50 is 0.486 µM.

What about the IC50 (PC-3) of the same compound?
Its IC50 is 0.65 µM.

What about the IC50 (DU-145) of the same compound?
The IC50 was 0.96 µM.

What does the source list for `N#CCCCCn1c2ccccc2c2ccc3c(C=O)c[nH]c3c21`?
Activity [1]: 1%; Activity [2]: 3%; IC50 [3]: 0.046 µM; Activity [4]: 40%; Activity [5]: 32%; Activity [6]: 2%; Activity [7]: 3%; IC50 [8]: 0.041 µM; IC50 [9]: 14.5 µM; IC50 (PA-1): 8 µM; IC50 (PC-3): 16 µM; IC50 (DU-145): 20 µM
